Kir21 inh: inhibitors of mouse Kir2.1 inward-rectifier potassium channel; P35561; B-score at 10 µM; AID 1672; 310,000 tested, 0.85% active; HEK293-Kir2.1, FluxOR thallium flux fluorescence; active compounds read low;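 active means fluorescence ratio B-score at or below minus 3 SD of library scores, with starting-brightness B-score within 2 SD, cut at about -4.2 in these data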;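 further: channel flux triggered by added potassium and thallium sulfate stimulus; B-score of peak minus minimum fluorescence over baseline after thallium stimulus; more negative B-score means stronger Kir2.1 block with less thallium influx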
KCNK9 inh: inhibitors of human KCNK9 two-pore domain potassium channel; Q9NPC2; B-score at 10 µM; AID 488922; 310,000 tested, 1.2% active; HEK293 KCNK9, FluxOR thallium flux fluorescence; active compounds read low;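 active means ratio B-score over 3 SD below the library mean, with starting fluorescence within 5 SD of its mean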;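 further: negative B-score means less thallium flux so channel inhibition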
KCNQ1 pot: human KCNQ1 channel potentiation or activation; P51787; CHO-K1 KCNQ1, thallium flux FluxOR fluorescence; active compounds read high; B-score at 10 µM; 310,000 tested, 0.35% active;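 active means fluorescence ratio B-score, a plate-corrected score, at least three library SD, with initial intensity B-score within 5 SD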
Target sequence (P51787 whole entry, looked up): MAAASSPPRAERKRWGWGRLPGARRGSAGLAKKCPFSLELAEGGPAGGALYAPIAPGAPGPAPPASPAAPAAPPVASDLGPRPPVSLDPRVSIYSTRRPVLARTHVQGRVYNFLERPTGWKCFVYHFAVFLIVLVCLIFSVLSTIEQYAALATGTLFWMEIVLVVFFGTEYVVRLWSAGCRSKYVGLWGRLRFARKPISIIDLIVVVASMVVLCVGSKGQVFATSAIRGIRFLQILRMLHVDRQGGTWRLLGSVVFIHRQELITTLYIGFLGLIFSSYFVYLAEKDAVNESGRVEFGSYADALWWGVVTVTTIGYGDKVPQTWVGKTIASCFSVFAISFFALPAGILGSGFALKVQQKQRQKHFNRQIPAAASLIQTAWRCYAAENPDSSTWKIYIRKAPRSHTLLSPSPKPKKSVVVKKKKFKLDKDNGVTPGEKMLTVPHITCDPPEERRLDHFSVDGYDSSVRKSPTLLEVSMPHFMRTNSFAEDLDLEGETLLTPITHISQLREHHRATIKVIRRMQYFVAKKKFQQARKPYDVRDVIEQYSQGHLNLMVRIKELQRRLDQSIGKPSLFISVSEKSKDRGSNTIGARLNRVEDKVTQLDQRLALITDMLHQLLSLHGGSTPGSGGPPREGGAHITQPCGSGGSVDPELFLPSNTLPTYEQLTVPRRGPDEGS
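Assay system: stable KCNQ1 CHO-K1 line; medium: assay buffer, equal DMSO in all wells; timing: 90 min dye loading and 20 min compound exposure, both at room temperature; technique: kinetic FluxOR thallium fluorescence, 10-s 1-Hz baseline, 110-s post-stimulus read; read-out basis: B score of baseline-normalized fluorescence ratio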
KCNK3 inh: human KCNK3 channel inhibition, primary screen. B-score at 10 µM. O14649. 340,000 tested, 0.84% active. AID 602410. CHO-KCNK3 thallium flux, FluxOR fluorescence; active compounds read low;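 active means B-score under library mean minus 4 SD, starting fluorescence ratio at most library mean plus 5 SD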;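 further: more negative B-score means stronger inhibition of thallium flux through KCNK3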
hERG protect: shields human hERG channel from block by proarrhythmic agents. 310,000 tested, 0.51% active. activation (rescue from dofetilide block), less the hit threshold, % at 10 µM. CHO-hERG, FluxOR thallium flux, dofetilide IC70 present. Q12809;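 active means activation above the mean of controls blocked by dofetilide plus 5 SD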;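 further: thallium influx through hERG after potassium depolarization seen as dye fluorescence rise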
KCNQ1 inh: blocks the human KCNQ1 potassium channel | P51787 | CHO-K1 KCNQ1, FluxOR thallium flux fluorescence; active compounds read high | B-score at 10 µM | 310,000 tested, 1.3% active | AID 2642;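 active means compounds whose thallium flux B-score, printed positive for inhibition, exceeds three library SD while starting fluorescence stays within three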;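 further: channel opened by potassium depolarization with thallium stimulus after 20 min compound exposure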
Hits are given with their value; 0 = inactive; - = no result given. Compounds with a hit are over-represented: about 3.8% of the library has one in this group of screens.

SMILES | Kir21 inh | KCNK9 inh | KCNQ1 pot | KCNK3 inh | hERG protect | KCNQ1 inh
O=C(c1sc2ccccc2c1Cl)N(Cc1ccccc1Cl)C1CCS(=O)(=O)C1 (centres undefined) | 0 | -6.79 | 0 | 0 | 0 | 0
COc1ccc(OC)c(Nc2nc(-c3sc(N)nc3C)cs2)c1 | 0 | -6.71 | 0 | 0 | 0 | 0
CCOc1ccccc1N1CCN(Cc2cccc(OC)c2OC)CC1 | 0 | 0 | 0 | 0 | 0 | 6
C=CCNc1nc(-c2c(C)nc3sccn23)cs1 | 0 | 0 | 0 | 0 | 0 | 0
O=C(COC(=O)c1ccc(Br)cc1)NCCc1ccccc1 | 0 | 0 | 0 | 0 | 0 | 0
Cc1ccc(NC(=O)CSCC(=O)Nc2cc(Cl)ccc2N2CCN(C)CC2)cc1 | -5.2 | 0 | 0 | 0 | 0 | 0
CC[n+]1c(/C=C2\C=C(C)CC(C)(C)C2)sc2ccccc21 | 0 | 0 | 0 | 0 | 0 | 7
CCOc1ccc(NC(=O)CN(c2cc(C)cc(C)c2)S(=O)(=O)c2c(C)noc2C)cc1 | 0 | 0 | 0 | 0 | 0 | 0
CC(C)(C)NC(=O)NC(=O)COC(=O)c1cccc(S(=O)(=O)N2CCCCC2)c1 | 0 | 0 | 0 | 0 | 0 | 0
Cc1cc(C)c(NC(=O)CNC(=O)COC(=O)CNC(=O)c2ccc(Cl)cc2Cl)c(C)c1 | 0 | 0 | 0 | 0 | 0 | 0
Clc1ccc(CSc2nnc(-c3cccnc3)n2Cc2ccco2)c(Cl)c1 | -4.3 | 0 | 0 | 0 | 0 | 0
CC(C(=O)NCCCc1ccccc1)c1ccc([N+](=O)[O-])cc1 (centres undefined) | -4.42 | 0 | 0 | 0 | 0 | 0
COc1cccc(OC)c1C(=O)Nc1cccc2c1CCCC2 | 0 | 0 | 0 | 0 | 0 | 0
Cc1ccc(Cl)cc1N1CCN(S(=O)(=O)c2ccc3c(c2)CC(=O)N3C)CC1 | 0 | 0 | 0 | 0 | 0 | 0
Cc1ccc(-n2cc(CNCCCn3ccnc3C)c(-c3ccc(F)cc3)n2)cc1 | -7.9 | 0 | 0 | 0 | 0 | 0
O=S(=O)(c1cccc(F)c1)N1CCN(c2nc(-c3cccnc3)nc3ccccc23)CC1 | - | - | - | 0 | - | -
CCOC(=O)c1ccc(CN(Cc2ccccc2)S(=O)(=O)c2cccc([N+](=O)[O-])c2)cc1 | 0 | 0 | 0 | 0 | 0 | 0
Cc1ccc(N2C(=O)c3ccc(C(=O)Nc4cccnc4)cc3C2=O)c(C)c1 | 0 | 0 | 0 | 0 | 4.7 | 0
CCn1cc(CCC(=O)NC(C)c2ccccc2)c2ccccc21 (centres undefined) | -6.1 | 0 | 0 | 0 | 0 | 0
CN(C)c1ccc(/C=C/c2cc[n+](C)cc2)cc1 | 0 | 0 | 0 | 0 | 0 | 7
O=C(CN(CC1CCCO1)C(=O)CNS(=O)(=O)c1ccccc1)NCc1ccco1 (centres undefined) | 0 | 0 | 0 | 0 | 7.2 | 0
O=C(CC1S/C(=N/N=C2CCCCCC2)NC1=O)Nc1ccc(Br)cc1F (centres undefined) | 0 | 0 | 0 | 0 | 0 | 0
COc1ccc2cc(CN(CC3CCCO3)S(=O)(=O)c3ccccc3Cl)c(=O)[nH]c2c1 (centres undefined) | 0 | 0 | 0 | 0 | 0 | 0
Cc1cccc(C)c1OCCCCc1c(C)n[nH]c1C | 0 | -8.03 | 0 | 0 | 0 | 0
Cc1c(C#N)c(O)[nH]c(=O)c1N=Nc1ccc(Br)cc1C(=O)O | 0 | 0 | 0 | 0 | 4.6 | 0
SMILES | Kir21 inh | KCNK9 inh | KCNQ1 pot | KCNK3 inh | hERG protect | KCNQ1 inh
COc1ccc(CN2CCN(CC(O)Cn3c4ccccc4c4ccccc43)CC2)cc1 (centres undefined) | -4.4 | 0 | 0 | 0 | 0 | 0
Cc1ccc(S(=O)(=O)N2CCOCC2)cc1NC(=O)COC(=O)Cc1ccc(Cl)cc1 | - | - | - | 0 | - | -
CCOc1cc(/C=N/NC(=O)COc2ccc(Cl)cc2)ccc1OS(=O)(=O)c1ccccc1 | 0 | 0 | 0 | 0 | 0 | 0
Cc1ccc2c(c1)-c1ncc(C(=O)c3cc(Br)ccc3O)cc1CO2 | 0 | -8.89 | 0 | - | 0 | 8
Cc1c(Cl)cccc1-c1ccc(CNCc2ccccn2)o1 | 0 | 0 | 0 | 0 | 0 | 0
CC1CCCC(NC(=O)CCNC(=O)c2ccc(Br)cc2)C1C (centres undefined) | 0 | 0 | 0 | 0 | 0 | 0
CCOC(=O)C(=CNc1ccc(Oc2cccnc2)nc1)C(=O)OCC | 0 | 0 | 0 | 0 | 4.6 | 0
O=C(CNC(=O)Cc1ccccc1)NCC(=O)OCc1ccccc1 | 0 | 0 | 0 | 0 | 0 | 0
CCCCC1C(=O)N(c2ccccc2)N(c2ccc(O)cc2)C1=O (centres undefined) | - | - | - | -10 | - | -
Nc1nc(-c2c(Cl)cccc2Cl)no1 | 0 | 0 | 0 | 0 | 5.7 | 0
Cc1ccc(C)c(NC(=O)C(=O)NCC2CCCN2S(=O)(=O)c2cccs2)c1 (centres undefined) | 0 | -7.24 | 0 | 0 | 0 | 0
O=C(COC(=O)c1ccccc1)c1ccc(Br)cc1 | 0 | -6.8 | 0 | 0 | 0 | 0
CC(C)Oc1ccc(C(=O)Nc2cccc3cccnc23)cc1 | 0 | -6.8 | 0 | 0 | 0 | 0
Cc1cc(C)n(-c2nnc(C)n2/N=C/c2ccccc2OCc2ccccc2Cl)n1 | 0 | -7.1 | 0 | 0 | 0 | 0
Cc1cc(C)nc(SCC(=O)Nc2nc(-c3ccccc3)c(-c3ccccc3)o2)n1 | 0 | 0 | 0 | 0 | 0 | 0
CC(Sc1nnc(C2CC2)n1Cc1ccccc1)C(=O)N1CCNC1=O (centres undefined) | - | - | - | 0 | - | -
CNC(=O)CCN(Cc1ccco1)S(=O)(=O)c1ccc(OC)c(OC)c1 | 0 | 0 | 0 | 0 | 0 | 0
O=[N+]([O-])c1c(NCCO)cc(N2CCCCCC2)c2nonc12 | 0 | 0 | 0 | 0 | 0 | 0
CCOC(=O)C(=CNc1cc(C)ccn1)C(=O)OCC | 0 | 0 | 0 | 0 | 5.1 | 0
O=S(=O)(NCCSCc1c(Cl)cccc1Cl)c1ccc2c(c1)OCCO2 | 0 | 0 | 0 | 0 | 0 | 0
COC(=O)c1cccc(NC(=O)c2cccnc2C(=O)O)c1C | 0 | 0 | 0 | 0 | 0 | 0
Cc1ccc(C(=O)NCC(=O)OCCCOC(=O)CNC(=O)c2ccc(C)c(C)c2)cc1C | - | - | - | 0 | - | -
Cc1ccccc1S(=O)(=O)Oc1cccc2c(O)cccc12 | -4.28 | 0 | 0 | 0 | 0 | 0
Cc1nc2c(-c3ccccc3)c(C)nn2c(SCC(N)=O)c1Cc1ccccc1 | 0 | 0 | 0 | 0 | 0 | 0
CCOC(=O)c1csc(NC(=O)c2ccc(C#N)cc2)n1 | 0 | 0 | 0 | 0 | 0 | 0
CCn1c(SCc2ccc(C#N)cc2)nnc1-c1cccc(Cl)c1 | -4.6 | 0 | 0 | 0 | 0 | 0
COc1cc(OC)c2c(-c3ccccc3)cc(=O)oc2c1C(CCN1CCN(c2ccccc2)CC1)c1ccc(N(C)C)cc1 (centres undefined) | 0 | 0 | 0 | 0 | 0 | 0
Cc1cc(C)c(OCC(=O)OCC(=O)N2c3ccccc3CC2C)c(C)c1 (centres undefined) | 0 | 0 | 0 | 0 | 0 | 0

Bioassay records as filed in PubChem BioAssay.
